Experimental data reported in ChEMBL document CHEMBL4339243, “Molecular Networking Reveals the Chemical Diversity of Selaginellin Derivatives, Natural Phosphodiesterase-4 Inhibitors from Selaginella tamariscina” (J Nat Prod, 2019).

What follows are molecules tested against T1, 3',5'-cyclic-AMP phosphodiesterase 4D (Homo sapiens, UniProt Q08499) (assay: Inhibition of human PDE4D2 catalytic domain (86 to 413 residues) expressed in Escherichia coli strain BL21 using [3H]cAMP as substrate after 15 mins by liquid scintillation counter analysis).
T1 sequence (Q08499 whole entry, the tested form may be a part): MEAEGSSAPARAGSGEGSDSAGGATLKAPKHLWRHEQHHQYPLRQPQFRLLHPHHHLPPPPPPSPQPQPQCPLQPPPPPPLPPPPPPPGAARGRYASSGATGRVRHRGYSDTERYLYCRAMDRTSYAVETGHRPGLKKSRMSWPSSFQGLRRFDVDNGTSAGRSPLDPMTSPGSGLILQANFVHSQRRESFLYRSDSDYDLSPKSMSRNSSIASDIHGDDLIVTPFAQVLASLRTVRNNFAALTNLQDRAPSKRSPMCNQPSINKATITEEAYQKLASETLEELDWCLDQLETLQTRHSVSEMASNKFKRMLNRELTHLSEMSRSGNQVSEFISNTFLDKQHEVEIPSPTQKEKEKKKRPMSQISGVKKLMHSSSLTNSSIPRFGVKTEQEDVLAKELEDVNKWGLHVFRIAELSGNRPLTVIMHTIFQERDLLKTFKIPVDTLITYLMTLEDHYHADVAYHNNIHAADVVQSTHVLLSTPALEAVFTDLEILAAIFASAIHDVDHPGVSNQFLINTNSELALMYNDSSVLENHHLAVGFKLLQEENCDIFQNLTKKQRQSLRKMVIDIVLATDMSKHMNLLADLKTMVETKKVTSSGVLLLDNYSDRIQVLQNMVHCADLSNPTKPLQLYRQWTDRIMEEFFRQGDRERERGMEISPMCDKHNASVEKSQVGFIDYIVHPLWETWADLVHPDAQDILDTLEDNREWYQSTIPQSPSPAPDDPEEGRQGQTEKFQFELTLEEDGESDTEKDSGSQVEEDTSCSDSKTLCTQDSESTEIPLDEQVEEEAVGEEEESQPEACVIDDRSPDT
Work on `OCc1ccc2c(c1C#Cc1ccc(O)cc1)C(c1ccc(O)cc1)(c1ccc(O)cc1)c1cc(O)ccc1-2` yielded an IC50 of 0.2 µM. With `COc1ccc(C2(c3ccc(OC)cc3)c3cc(O)ccc3-c3cccc(C#Cc4ccc(O)cc4)c32)cc1` the IC50 was 0.09 µM. `COc1ccc(C2(c3ccc(OC)cc3)c3cc(O)ccc3-c3ccc(C=O)c(C#Cc4ccc(O)cc4)c32)cc1` gave an IC50 of 0.01 µM. With `O=C1C=CC(=C(c2ccc(O)cc2)c2c(-c3ccc(O)cc3)ccc(CO)c2C#Cc2ccc(O)cc2)C=C1` the IC50 was 1 µM. `Oc1ccc(C#Cc2ccc(O)c3c2C(c2ccc(O)cc2)(c2ccc(O)cc2)c2cc(O)ccc2-3)cc1` was tested, and the IC50 was 1.2 µM.

Each molecule was assayed against T1, 3',5'-cyclic-AMP phosphodiesterase 4D (assay: Inhibition of PDE4D2 (unknown origin) by preincubated for 30 mins before substrate addition and measured after 60 mins by IMAP TR-FRET phosphodiesterase evaluation assay).
In short: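 Purchased PDE4D2 at 5.0 pg/μL in IMAP buffer (10 mM Tris pH 7.2, 10 mM MgCl2, 0.05% NaN3, 1 mM DTT, 0.1% phosphate-free BSA). Compound or vehicle preincubated 30 min at RT, then FAM-cAMP added (200 nM final), 60 min at RT. Stopped with IMAP Tb binding reagent, 60 min at RT, fluorescence read. IC50 by four-parameter nonlinear fit, three independent replicates.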
With `COc1ccc(C2(c3ccc(OC)cc3)c3cc(O)ccc3-c3ccc(C)c(C#Cc4ccc(O)cc4)c32)cc1` the IC50 was 24.6 µM. `COCc1ccc2c(c1C#Cc1ccc(O)cc1)C(c1ccc(O)cc1)(c1ccc(O)cc1)c1cc(O)ccc1-2` showed an IC50 of 23.2 µM. For `COc1ccc(-c2c3ccc(OC)cc3c3c4c(ccc(-c5ccc(O)cc5)c24)C(=O)O[C@H]3c2ccc(O)cc2)cc1`, the IC50 was 13.7 µM. For `COc1ccc([C@@]2(c3ccc(O)cc3)c3cc(O)ccc3-c3ccc(CO)c(C#Cc4ccc(O)cc4)c32)cc1`, the IC50 was 32.1 µM. Work on `COCc1cc(O)c2c(c1C#Cc1ccc(O)cc1)C(c1ccc(O)cc1)(c1ccc(O)cc1)c1cc(O)ccc1-2` yielded an IC50 of 29.5 µM. Work on `COCc1ccc2c(c1C#Cc1ccc(O)cc1)[C@](c1ccc(O)cc1)(c1ccc(OC)cc1)c1cc(O)ccc1-2` yielded an IC50 of 33.8 µM. Molecule `COCc1ccc2c(c1C#Cc1ccc(O)cc1)C(c1ccc(OC)cc1)(c1ccc(OC)cc1)c1cc(O)ccc1-2` has an IC50 of 2.8 µM. `COc1ccc(C2(c3ccc(OC)cc3)c3cc(O)ccc3-c3ccc(CO)c(C#Cc4ccc(O)cc4)c32)cc1` gave an IC50 of 5.4 µM. With `COc1ccc([C@@]2(c3ccc(O)cc3)c3cc(O)ccc3-c3ccc(C)c(C#Cc4ccc(O)cc4)c32)cc1` the IC50 was 19.5 µM. With `COc1ccc(-c2c3ccc(OC)cc3c3c4c(ccc(-c5ccc(O)cc5)c24)[C@@H](c2ccc(O)cc2)OC3=O)cc1` the IC50 was > 30 µM.
